Laboratory results reported in ChEMBL document CHEMBL5678817, “FTBMT, a Novel and Selective GPR52 Agonist, Demonstrates Antipsychotic-Like and Procognitive Effects in Rodents, Revealing a Potential Therapeutic Agent for Schizophrenia” (J Pharmacol Exp Ther, 2017).
Calls of active or inactive are those of the source. The rule behind the calls is not given here.

Columns and labels:
[1] = molecular target: T1, Voltage-gated L-type calcium channel (Homo sapiens, UniProt O60840+Q01668+Q13698+Q13936); assay: Inhibition of Calcium channel L-type (unknown origin) at 10 uM in presence of benzothiazepine relative to control; assay type: protein assay; details: probe benzothiazepine
How it was run: (§1)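 Single-point screen at 10 μM across receptor, ion channel and enzyme binding or activity assays. Expressed as percent inhibition versus control; negative values denote stimulation.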

[2] = molecular target: Type-1 angiotensin II receptor (Homo sapiens) (UniProt P30556); assay: Inhibition of AT1 receptor (unknown origin) at 10 uM relative to control; how it was run: as §1
[3] = molecular target: T1, Voltage-gated L-type calcium channel; assay: Inhibition of Calcium channel L-type (unknown origin) at 10 uM in presence of phenylalkylamine relative to control; assay type: protein assay; details: probe phenylalkylamine; how it was run: as §1
[4] = molecular target: Nitric oxide synthase 1 (Homo sapiens) (UniProt P29475); assay: Inhibition of nNOS (unknown origin) at 10 uM relative to control
How it was run: (§2)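 Binding and enzyme panel run by an outside contractor against receptors, ion channels and enzymes. Each assay used a single 10 μM test concentration, and results are expressed as percent inhibition. A negative value means stimulation of receptor activity or activation of enzyme activity.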

[5] = molecular target: B2 bradykinin receptor (Homo sapiens) (UniProt P30411); assay: Inhibition of Bradykinin B2 receptor (unknown origin) at 10 uM relative to control; how it was run: as §1
[6] = molecular target: 5-hydroxytryptamine receptor 4 (Homo sapiens) (UniProt Q13639); assay: Inhibition of Serotonin 5-HT4 receptor (unknown origin) at 10 uM relative to control
How it was run: (§3)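 Part of a 98-target external biochemical selectivity panel that used radioligand/receptor binding-type assays. Compound tested once at 10 µM. Results are reported as % inhibition versus control; negative values mean stimulation of receptor activity.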

[7] = molecular target: Progesterone receptor (Homo sapiens) (UniProt P06401); assay: Inhibition of Progesterone receptor (unknown origin) at 10 uM relative to control; how it was run: as §3
[8] = molecular target: T2, G protein-coupled receptor 52 (Rattus norvegicus) (UniProt A0A8I5ZQK1); assay: Agonist activity at GPR52 in rat Striatal neuron assessed as increase in Egr-2 mRNA expression by RT-PCR analysis; assay type: cell-based; details: filed as agonist
How it was run: (§4)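 Rat primary striatal neurons (E18–19), used at DIV 13–16. Treated in HBSS with 5 mM HEPES pH 7.5 and 0.5% fatty-acid-free BSA for 15 or 60 min at 37 °C. Cells were homogenized in RLT buffer and IEG mRNA was quantified by qPCR using absolute or ΔΔCt relative quantification.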

Mus musculus [9] = assay: Antipsychotic activity in GPR52 knockout ICR mouse assessed as inhibition of MK-801-induced hyperactivity at 30 mg/kg, po pretreated with compound for 1 hr followed by MK-801 addition and measured after 90 mins; assay type: functional, organism-based; details: time 150.0 min
Mus musculus [10] = assay: Antipsychotic activity in po dosed ICR mouse assessed as inhibition of MK-801-induced hyperactivity pretreated with compound for 1 hr followed by MK-801 addition and measured after 90 mins; assay type: functional, organism-based; details: dose 3-30 mg/kg, time 150.0 min
How it was run: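 Male ICR mice (7–8 weeks) habituated >60 min in individual cages with activity monitors. Oral dosing at 3–30 mg/kg or vehicle 60 min before MK-801 (0.2 mg/kg s.c.) or vehicle. Activity counted for 60 min pretreatment and 90 min after MK-801; n = 9–10.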

[11] = molecular target: Estrogen receptor (Homo sapiens) (UniProt P03372); assay: Inhibition of Estrogen ERalpha receptor (unknown origin) at 10 uM relative to control; how it was run: as §3
[12] = molecular target: Beta-2 adrenergic receptor (Homo sapiens) (UniProt P07550); assay: Inhibition of Adrenergic beta2 receptor (unknown origin) at 10 uM relative to control; how it was run: as §1
[13] = molecular target: Glucocorticoid receptor (Homo sapiens) (UniProt P04150); assay: Inhibition of Glucocorticoid receptor (unknown origin) at 10 uM relative to control; how it was run: as §3
[14] = molecular target: Delta-type opioid receptor (Homo sapiens) (UniProt P41143); assay: Inhibition of opioid delta receptor (unknown origin) at 10 uM relative to control; how it was run: as §2
Homo sapiens = species: Homo sapiens; assay: Inhibition of Sigma receptor (unknown origin) at 10 uM relative to control; how it was run: as §3
[15] = molecular target: Prostaglandin G/H synthase 1 (Homo sapiens) (UniProt P23219); assay: Inhibition of COX-1 (unknown origin) at 10 uM relative to control; how it was run: as §1
[16] = molecular target: Interstitial collagenase (Homo sapiens) (UniProt P03956); assay: Inhibition of MMP1 (unknown origin) at 10 uM relative to control
How it was run: (§5)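 Enzyme activity assays from the same 98-target biochemical panel. Single test concentration of 10 µM. Read-out is % inhibition of enzyme activity relative to control; negative percentages indicate activation of the enzyme.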

[17] = molecular target: Phosphodiesterase 4 (Homo sapiens) (UniProt P27815+Q08499+Q07343+Q08493); assay: Inhibition of PDE4 (unknown origin) at 10 uM relative to control; assay type: protein assay; how it was run: as §5
Mus musculus [18] = assay: Pro-cognitive activity in C57BL/6N mouse assessed as increase in Egr-2 gene expression in hippocampus at 3 to 30 mg/kg, po […]; assay type: functional, organism-based; details: dose 3-30 mg/kg
[19] = molecular target: T2, G protein-coupled receptor 52 (Rattus norvegicus); assay: Agonist activity at GPR52 in rat Striatal neuron assessed as increase in c-fos mRNA expression by RT-PCR analysis; assay type: cell-based; details: filed as agonist; how it was run: as §4
[20] = molecular target: Neuromedin-K receptor (Homo sapiens) (UniProt P29371); assay: Inhibition of Tachykinin NK3 receptor (unknown origin) at 10 uM relative to control; how it was run: as §2
Mus musculus [21] = assay: Antipsychotic activity in C57BL/6N mouse assessed as increase in c-fos positive cells in dorsomedial striatum at 30 mg/kg, po measured for 2 hrs by immunohistochemistry analysis; assay type: functional, organism-based
[22] = molecular target: Phosphodiesterase 6 (Homo sapiens) (UniProt Q13956+P18545+P35913+O43924+P16499+P51160); assay: Inhibition of PDE6 (unknown origin) at 10 uM relative to control; assay type: protein assay; how it was run: as §5
[23] = molecular target: G-protein coupled receptor 52 (Mus musculus) (UniProt P0C5J4); assay: Agonist activity at mouse GPR52 expressed in CHO cells assessed as increase in intracellular cAMP level upto 10 uM incubated for 30 mins by Alphascreen assay; assay type: functional, cell-based
How it was run: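 CHO cells stably expressing human, mouse or rat GPR52, plus naïve CHO cells, at 10,000 cells/well. Stimulated in cAMP assay buffer for 30 min at 37 °C. Intracellular cAMP read by AlphaScreen.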

[24] = molecular target: Rho-associated protein kinase 1 (Homo sapiens) (UniProt Q13464); assay: Inhibition of ROCK1 (unknown origin) at 10 uM relative to control; how it was run: as §5
[25] = molecular target: Growth hormone secretagogue receptor type 1 (Homo sapiens) (UniProt Q92847); assay: Inhibition of Growth hormone secretagogue receptor (unknown origin) at 10 uM relative to control; how it was run: as §3
[26] = molecular target: GABA-A receptor; anion channel (Homo sapiens) (UniProt P14867+P47870+P18507+P28472+P48169+Q99928+Q9UN88+P34903+O00591+O14764+Q8N1C3+P18505+P78334+P47869+P31644+Q16445); assay: Inhibition of GABA receptor (unknown origin) at 10 uM relative to control; assay type: protein-complex assay; how it was run: as §3
[27] = molecular target: Adenosine receptor A2a (Homo sapiens) (UniProt P29274); assay: Inhibition of Adenosine A2A receptor (unknown origin) at 10 uM relative to control; how it was run: as §1

T2 sequence (A0A8I5ZQK1 as listed by the source): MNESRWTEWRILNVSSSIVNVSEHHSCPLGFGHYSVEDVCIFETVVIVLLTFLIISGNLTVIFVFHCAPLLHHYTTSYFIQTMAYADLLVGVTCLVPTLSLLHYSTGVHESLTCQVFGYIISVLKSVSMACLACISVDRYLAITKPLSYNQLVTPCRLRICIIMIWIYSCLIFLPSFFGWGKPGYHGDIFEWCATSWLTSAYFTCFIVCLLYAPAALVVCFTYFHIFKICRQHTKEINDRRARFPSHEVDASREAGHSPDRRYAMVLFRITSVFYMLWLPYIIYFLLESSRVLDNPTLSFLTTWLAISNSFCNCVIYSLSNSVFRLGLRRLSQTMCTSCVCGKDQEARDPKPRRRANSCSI
Chain of Neuromedin-K receptor (Homo sapiens) (P29371 whole entry): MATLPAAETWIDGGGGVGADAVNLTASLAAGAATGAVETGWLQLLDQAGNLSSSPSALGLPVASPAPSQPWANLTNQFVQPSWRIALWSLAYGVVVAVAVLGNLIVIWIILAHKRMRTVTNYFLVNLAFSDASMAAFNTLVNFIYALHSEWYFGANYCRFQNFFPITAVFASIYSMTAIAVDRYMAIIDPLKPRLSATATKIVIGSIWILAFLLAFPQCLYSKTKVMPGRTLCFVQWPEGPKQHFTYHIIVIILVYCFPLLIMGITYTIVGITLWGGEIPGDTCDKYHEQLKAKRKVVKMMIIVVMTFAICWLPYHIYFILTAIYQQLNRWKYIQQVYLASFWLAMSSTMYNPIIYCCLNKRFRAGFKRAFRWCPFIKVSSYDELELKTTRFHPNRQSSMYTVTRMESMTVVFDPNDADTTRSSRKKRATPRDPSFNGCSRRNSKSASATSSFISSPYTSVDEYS
Chain of 5-hydroxytryptamine receptor 4 (Homo sapiens) (Q13639 whole entry): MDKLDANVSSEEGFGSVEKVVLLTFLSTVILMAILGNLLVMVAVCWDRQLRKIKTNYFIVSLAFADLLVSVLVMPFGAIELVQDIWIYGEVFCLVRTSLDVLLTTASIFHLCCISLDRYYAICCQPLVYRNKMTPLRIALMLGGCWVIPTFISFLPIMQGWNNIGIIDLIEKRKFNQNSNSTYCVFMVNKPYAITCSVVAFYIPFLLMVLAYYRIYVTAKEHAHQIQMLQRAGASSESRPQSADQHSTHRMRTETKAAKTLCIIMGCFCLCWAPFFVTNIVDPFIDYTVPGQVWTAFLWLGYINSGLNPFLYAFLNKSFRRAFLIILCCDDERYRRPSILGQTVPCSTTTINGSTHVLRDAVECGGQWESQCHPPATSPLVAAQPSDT
Chain of Estrogen receptor (Homo sapiens) (P03372 whole entry): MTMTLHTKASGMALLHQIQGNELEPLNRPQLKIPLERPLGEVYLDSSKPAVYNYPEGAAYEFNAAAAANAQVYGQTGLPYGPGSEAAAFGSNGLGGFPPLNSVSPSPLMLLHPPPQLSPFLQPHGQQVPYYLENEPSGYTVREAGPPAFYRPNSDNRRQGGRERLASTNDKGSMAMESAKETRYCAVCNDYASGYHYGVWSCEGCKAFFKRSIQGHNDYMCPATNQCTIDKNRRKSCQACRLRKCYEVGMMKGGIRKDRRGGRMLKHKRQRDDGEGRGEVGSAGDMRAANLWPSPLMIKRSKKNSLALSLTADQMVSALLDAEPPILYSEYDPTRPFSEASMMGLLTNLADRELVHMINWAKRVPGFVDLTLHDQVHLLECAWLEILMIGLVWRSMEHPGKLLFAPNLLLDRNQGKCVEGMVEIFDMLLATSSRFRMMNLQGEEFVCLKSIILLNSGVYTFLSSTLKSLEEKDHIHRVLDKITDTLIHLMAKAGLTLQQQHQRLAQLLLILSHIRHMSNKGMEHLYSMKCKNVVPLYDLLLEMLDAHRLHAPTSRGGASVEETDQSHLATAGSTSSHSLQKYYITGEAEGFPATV
Chain of Beta-2 adrenergic receptor (Homo sapiens) (P07550 whole entry, looked up): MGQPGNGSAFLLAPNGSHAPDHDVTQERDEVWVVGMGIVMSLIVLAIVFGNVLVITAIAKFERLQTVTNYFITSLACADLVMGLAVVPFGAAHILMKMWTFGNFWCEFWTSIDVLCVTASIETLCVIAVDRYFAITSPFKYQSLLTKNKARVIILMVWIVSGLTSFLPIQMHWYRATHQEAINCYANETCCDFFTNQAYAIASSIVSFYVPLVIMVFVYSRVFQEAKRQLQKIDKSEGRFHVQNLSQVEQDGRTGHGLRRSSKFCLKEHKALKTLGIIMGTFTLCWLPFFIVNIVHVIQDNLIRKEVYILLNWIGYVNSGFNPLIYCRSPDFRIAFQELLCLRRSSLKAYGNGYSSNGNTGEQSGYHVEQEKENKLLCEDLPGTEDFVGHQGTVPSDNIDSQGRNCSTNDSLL
Chain of Nitric oxide synthase 1 (Homo sapiens) (P29475 whole entry): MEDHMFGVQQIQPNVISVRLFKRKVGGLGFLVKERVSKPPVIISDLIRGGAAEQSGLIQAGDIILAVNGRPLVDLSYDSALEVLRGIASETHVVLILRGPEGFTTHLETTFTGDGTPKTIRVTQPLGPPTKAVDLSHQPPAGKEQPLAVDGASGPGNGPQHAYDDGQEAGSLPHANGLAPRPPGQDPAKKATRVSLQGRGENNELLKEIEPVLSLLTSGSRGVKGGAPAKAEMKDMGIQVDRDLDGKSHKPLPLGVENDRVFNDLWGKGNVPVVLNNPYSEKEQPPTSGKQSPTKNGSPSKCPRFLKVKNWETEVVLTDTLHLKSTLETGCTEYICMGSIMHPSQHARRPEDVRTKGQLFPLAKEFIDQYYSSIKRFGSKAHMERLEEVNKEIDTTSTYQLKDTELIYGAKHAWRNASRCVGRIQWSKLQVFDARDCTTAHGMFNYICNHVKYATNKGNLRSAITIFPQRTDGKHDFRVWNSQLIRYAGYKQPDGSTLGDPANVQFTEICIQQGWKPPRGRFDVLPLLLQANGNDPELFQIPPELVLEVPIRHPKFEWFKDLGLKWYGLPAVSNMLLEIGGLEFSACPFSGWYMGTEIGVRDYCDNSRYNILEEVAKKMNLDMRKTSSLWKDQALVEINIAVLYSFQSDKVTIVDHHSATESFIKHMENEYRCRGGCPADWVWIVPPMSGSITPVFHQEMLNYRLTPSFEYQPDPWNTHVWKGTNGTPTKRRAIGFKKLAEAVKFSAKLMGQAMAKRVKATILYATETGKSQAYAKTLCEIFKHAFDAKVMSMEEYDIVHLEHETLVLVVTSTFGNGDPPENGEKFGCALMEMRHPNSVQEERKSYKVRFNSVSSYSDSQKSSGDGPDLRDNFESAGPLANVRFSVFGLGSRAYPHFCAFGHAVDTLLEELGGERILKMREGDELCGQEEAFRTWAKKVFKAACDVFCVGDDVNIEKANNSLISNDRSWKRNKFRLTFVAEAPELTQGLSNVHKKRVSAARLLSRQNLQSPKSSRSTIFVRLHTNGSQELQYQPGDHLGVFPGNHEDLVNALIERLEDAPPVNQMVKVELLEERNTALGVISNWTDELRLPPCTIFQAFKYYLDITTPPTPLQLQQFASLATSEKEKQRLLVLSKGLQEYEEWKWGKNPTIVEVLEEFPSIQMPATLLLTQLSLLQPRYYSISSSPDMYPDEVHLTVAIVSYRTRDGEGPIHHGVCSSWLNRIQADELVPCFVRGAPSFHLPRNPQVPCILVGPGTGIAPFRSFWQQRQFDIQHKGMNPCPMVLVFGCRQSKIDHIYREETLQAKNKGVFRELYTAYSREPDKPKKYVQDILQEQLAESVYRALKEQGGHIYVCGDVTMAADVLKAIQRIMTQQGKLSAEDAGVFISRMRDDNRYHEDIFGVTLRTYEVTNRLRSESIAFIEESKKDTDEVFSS
Chain of Glucocorticoid receptor (Homo sapiens) (P04150 whole entry): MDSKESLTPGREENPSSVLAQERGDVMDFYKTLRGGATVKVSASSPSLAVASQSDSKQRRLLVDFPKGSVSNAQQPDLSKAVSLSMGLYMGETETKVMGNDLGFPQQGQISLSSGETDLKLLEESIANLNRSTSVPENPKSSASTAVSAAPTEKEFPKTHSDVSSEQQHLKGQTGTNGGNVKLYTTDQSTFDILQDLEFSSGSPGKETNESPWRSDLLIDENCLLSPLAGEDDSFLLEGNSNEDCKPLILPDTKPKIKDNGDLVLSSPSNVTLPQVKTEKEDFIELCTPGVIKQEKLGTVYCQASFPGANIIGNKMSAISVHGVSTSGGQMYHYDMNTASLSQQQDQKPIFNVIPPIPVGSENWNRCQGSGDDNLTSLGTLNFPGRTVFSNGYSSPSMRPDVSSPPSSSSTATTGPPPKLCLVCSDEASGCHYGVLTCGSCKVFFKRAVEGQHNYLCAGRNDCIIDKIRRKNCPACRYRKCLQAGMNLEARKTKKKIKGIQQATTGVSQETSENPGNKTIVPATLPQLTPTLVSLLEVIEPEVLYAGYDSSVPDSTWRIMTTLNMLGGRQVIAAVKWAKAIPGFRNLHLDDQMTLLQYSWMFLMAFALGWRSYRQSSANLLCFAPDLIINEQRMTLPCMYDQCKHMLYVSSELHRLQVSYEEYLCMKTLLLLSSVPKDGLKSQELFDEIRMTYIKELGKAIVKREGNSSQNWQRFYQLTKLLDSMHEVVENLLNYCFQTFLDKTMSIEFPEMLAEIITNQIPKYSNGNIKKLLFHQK
Chain of G-protein coupled receptor 52 (Mus musculus) (P0C5J4 whole entry): as the sequence (A0A8I5ZQK1 as listed by the source) above, with V14M, D250E, Q333E, G342A, R348Q counted along it
Chain of Growth hormone secretagogue receptor type 1 (Homo sapiens) (Q92847 whole entry): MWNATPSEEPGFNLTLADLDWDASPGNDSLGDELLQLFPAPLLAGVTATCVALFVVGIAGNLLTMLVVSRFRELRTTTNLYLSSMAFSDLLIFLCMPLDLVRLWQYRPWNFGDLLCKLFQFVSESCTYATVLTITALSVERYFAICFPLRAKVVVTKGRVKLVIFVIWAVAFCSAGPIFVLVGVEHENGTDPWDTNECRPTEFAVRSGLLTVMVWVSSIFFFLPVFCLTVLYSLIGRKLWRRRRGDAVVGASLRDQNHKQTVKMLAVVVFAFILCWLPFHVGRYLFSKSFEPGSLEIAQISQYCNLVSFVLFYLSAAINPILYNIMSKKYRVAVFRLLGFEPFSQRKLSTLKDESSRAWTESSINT

Compound: Cc1cc(-n2nc(Cc3cc(F)cc(C(F)(F)F)c3)nc2C)ccc1C(N)=O [TP-024]
- inhibition at 10 µM [1]: 19%
- inhibition [2]: 9%
- inhibition at 10 µM [3]: -6%
- inhibition [4]: 11%
- inhibition [5]: 16%
- inhibition [6]: 4%
- inhibition [7]: 4%
- Activity [8]: Active
- Activity (Mus musculus [9]): inactive
- Activity (Mus musculus [10]): Dose-Dependent Effect
- inhibition [11]: -9%
- inhibition [12]: -5%
- inhibition [13]: 12%
- inhibition [14]: 4%
- inhibition (Homo sapiens): 28%
- inhibition [15]: -1%
- inhibition [16]: -3%
- inhibition [17]: 6%
- Activity (Mus musculus [18]): Active
- Activity [19]: Active
- inhibition [20]: 20%
- Activity (Mus musculus [21]): Active
- inhibition [22]: 17%
- Activity [23]: inactive
- inhibition [24]: 9%
- inhibition [25]: 0%
- inhibition [26]: 2%
- inhibition [27]: 0%
